In ChEMBL document CHEMBL4706740, “Structure-Activity Study of Nitazoxanide Derivatives as Novel STAT3 Pathway Inhibitors” (ACS Med Chem Lett, 2021):
The source made the active and inactive calls. The calls are words filed in the database; no cut-off is given here.

Tests used:
Caco-2 = assay: Antiproliferative activity against human Caco-2 cells assessed as cell growth inhibition measured after 48 hrs by MTT assay; type: functional, cell-based; conditions: Caco-2, 48 h
[1] = biological target: Signal transducer and activator of transcription 3 (Homo sapiens) (UniProt P40763); assay: Inhibition of IL-6 induced STAT3 transcriptional activity in human HEK-Blue IL-6 cells assessed as secreted embryonic alkaline phosphatase reporter gene expression at 10 uM by microplate reader; type: cell-based
In short: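 Single-concentration screen in HEK-Blue IL-6 cells: % inhibition of the SEAP reporter read-out of STAT3 pathway activity, with viability checked by MTT in parallel. Values are averages of three independent experiments.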

HeLa [2] = assay: Induction of apoptosis in human HeLa cells assessed as early apoptotic cells at 40 uM incubated for 24 hrs by Annexin V-FITC/PI staining based flow cytometry (reference value: 2.84%); type: functional
HeLa [3] = assay: Induction of apoptosis in human HeLa cells assessed as early apoptotic cells at 20 uM incubated for 24 hrs by Annexin V-FITC/PI staining based flow cytometry (reference value: 2.84%); type: functional
HeLa [4] = assay: Induction of cell cycle arrest in human HeLa cells assessed as accumulation at G2/M phase at 40 uM measured after 24 hrs by flow cytometry analysis (reference value: 11.81%); type: functional
[5] = Elimination Half life in Sprague-Dawley rat at 5 mg/kg, iv; type: ADME, organism-based; conditions: in vivo, read-out: beta t1/2 (converted)
In short: (§1)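 Rats, n = 3 per group, received a single dose either intragastrically (25 mg/kg) or intravenously (5 mg/kg). Plasma concentration–time curves were used to derive t1/2α, t1/2β, Vd/F, CL/F, AUC0–∞, Tmax and Cmax. Absolute oral bioavailability was calculated from the ig and iv data.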

HeLa [6] = assay: Induction of apoptosis in human HeLa cells assessed as necrotic cells at 20 uM incubated for 24 hrs by Annexin V-FITC/PI staining based flow cytometry (reference value: 0.02%); type: functional
[7] = Selectivity index, ratio of inhibition of IL-6 induced STAT3 transcriptional activity to inhibition against HEK-Blue IL-6 cells assessed as reduction in cell viability at 10 uM
HeLa [8] = assay: Induction of cell cycle arrest in human HeLa cells assessed as accumulation at G2/M phase at 20 uM measured after 24 hrs by flow cytometry analysis (reference value: 11.81%); type: functional
[9] = Half life in Sprague-Dawley rat at 25 mg/kg, IG; type: ADME, organism-based; conditions: in vivo, po; in short: as §1
HeLa [10] = assay: Induction of apoptosis in human HeLa cells assessed as necrotic cells at 40 uM incubated for 24 hrs by Annexin V-FITC/PI staining based flow cytometry (reference value: 0.02%); type: functional
HeLa [11] = assay: Induction of cell cycle arrest in human HeLa cells assessed as accumulation at S phase at 40 uM measured after 24 hrs by flow cytometry analysis (reference value: 34.04%); type: functional
[12] = biological target: Signal transducer and activator of transcription 3 (Homo sapiens) (UniProt P40763); assay: Inhibition of STAT3 in human HeLa cells assessed as decrease in phosphorylation of STAT3 at Ser727 after 24 hrs by western blot analysis; type: cell-based; conditions: dose microM <=80, time […]
In short: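 HeLa cells were treated with graded doses for 1 h or 24 h. Total cell lysates were immunoblotted with specific antibodies against p-STAT3 (Tyr705), p-STAT3 (Ser727) and total STAT3.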

[13] = biological target: Signal transducer and activator of transcription 3 (Homo sapiens) (UniProt P40763); assay: Inhibition of STAT3 transcriptional activity in human HeLa cells assessed as downregulation of survivin expression upto 80 uM after 24 hrs by western blot analysis; type: cell-based; conditions: dose microM <=80, time […]
In short: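 HeLa cells treated 24 h with a concentration series. Total cell lysates probed by Western blot with specific antibodies for the STAT3 target gene products cyclin D1, c-Myc and survivin.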

[14] = AUC (0 to infinity) in Sprague-Dawley rat at 25 mg/kg, IG; type: ADME, organism-based; set-up: route […], time infinity, dose 25 mg/kg; conditions: in vivo, po; in short: as §1
[15] = Half life in Sprague-Dawley rat at 5 mg/kg, iv; type: ADME, organism-based; conditions: in vivo; in short: as §1
A549 = assay: Antiproliferative activity against human A549 cells assessed as cell growth inhibition measured after 48 hrs by MTT assay; type: functional, cell-based; conditions: A549, 48 h
[16] = biological target: Signal transducer and activator of transcription 3 (Homo sapiens) (UniProt P40763); assay: Binding affinity to GST-tagged human STAT3 using 5-carboxyfluorescein labelled peptide incubated for 1 hr by fluorescence polarization assay
[17] = Absolute bioavailability in Sprague-Dawley rat at 25 mg/kg, IG; type: ADME, organism-based; conditions: in vivo, po; in short: as §1
HT-29 = assay: Antiproliferative activity against human HT29 cells assessed as cell growth inhibition measured after 48 hrs by MTT assay; type: functional, cell-based; conditions: HT-29, 48 h
[18] = Cytotoxicity against human HeLa cells assessed as inhibition of cell viability at 10 uM measured after 48 hrs by MTT assay; type: cell-based; conditions: read-out: INH
[19] = biological target: Tyrosine-protein kinase JAK2 (Homo sapiens) (UniProt O60674); assay: Inhibition of Jak2 phosphorylation at Tyr1007/1008 in human Hela cells upto 80 uM after 24 hrs by Western blot analysis; type: cell-based; conditions: dose microM <=80, time […]
HeLa [20] = assay: Induction of apoptosis in human HeLa cells assessed as late apoptotic cells at 40 uM incubated for 24 hrs by Annexin V-FITC/PI staining based flow cytometry (reference value: 4.7%); type: functional
[21] = Cytotoxicity against human HEK-Blue IL-6 cells assessed as cell death at 80 uM; type: cell-based; conditions: hek-blue il-6, 80 µM
[22] = biological target: Proto-oncogene tyrosine-protein kinase Src (Homo sapiens) (UniProt P12931); assay: Inhibition of Src phosphorylation at Tyr416 in human Hela cells upto 80 uM after 24 hrs by Western blot analysis; type: cell-based; conditions: dose microM <=80, time […]
[23] = biological target: Signal transducer and activator of transcription 3 (Homo sapiens) (UniProt P40763); assay: Inhibition of STAT3 in human HeLa cells assessed as decrease in phosphorylation of STAT3 at Tyr705 cells pretreated with Na3VO4 phosphatase inhibitor measured at 80 uM incubated for 1 hr by Western blot analysis; type: cell-based
In short: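 HeLa cells pretreated 15 min with 25 μM Na3VO4 (phosphatase inhibitor) before compound exposure. p-STAT3 (Tyr705) assessed by Western blot of total cell lysates with specific antibodies and compared with cells not given Na3VO4.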

[24] = Apparent volume of distribution in Sprague-Dawley rat at 5 mg/kg, iv; type: ADME, organism-based; conditions: in vivo; in short: as §1

Sequence of Signal transducer and activator of transcription 3 (Homo sapiens) (P40763 whole entry): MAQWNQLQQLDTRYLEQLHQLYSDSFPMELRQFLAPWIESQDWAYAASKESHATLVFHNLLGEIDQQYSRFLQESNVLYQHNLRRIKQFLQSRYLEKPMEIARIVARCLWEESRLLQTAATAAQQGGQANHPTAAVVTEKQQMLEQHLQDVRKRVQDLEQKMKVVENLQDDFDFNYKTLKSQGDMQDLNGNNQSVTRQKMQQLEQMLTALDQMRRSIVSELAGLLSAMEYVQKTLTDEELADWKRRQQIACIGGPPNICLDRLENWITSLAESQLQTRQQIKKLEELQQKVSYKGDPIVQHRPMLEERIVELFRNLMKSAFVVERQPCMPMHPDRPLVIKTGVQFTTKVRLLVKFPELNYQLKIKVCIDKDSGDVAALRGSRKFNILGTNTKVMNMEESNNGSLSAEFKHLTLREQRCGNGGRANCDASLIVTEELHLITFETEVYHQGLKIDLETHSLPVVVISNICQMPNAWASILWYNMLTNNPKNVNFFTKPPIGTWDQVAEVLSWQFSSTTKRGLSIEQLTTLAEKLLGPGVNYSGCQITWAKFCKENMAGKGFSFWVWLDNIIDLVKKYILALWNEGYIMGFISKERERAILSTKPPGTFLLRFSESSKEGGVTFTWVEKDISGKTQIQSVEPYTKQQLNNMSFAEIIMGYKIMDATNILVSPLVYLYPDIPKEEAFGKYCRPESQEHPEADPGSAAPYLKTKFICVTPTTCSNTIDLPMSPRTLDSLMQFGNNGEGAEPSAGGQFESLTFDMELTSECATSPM
Sequence of Tyrosine-protein kinase JAK2 (Homo sapiens) (O60674 whole entry): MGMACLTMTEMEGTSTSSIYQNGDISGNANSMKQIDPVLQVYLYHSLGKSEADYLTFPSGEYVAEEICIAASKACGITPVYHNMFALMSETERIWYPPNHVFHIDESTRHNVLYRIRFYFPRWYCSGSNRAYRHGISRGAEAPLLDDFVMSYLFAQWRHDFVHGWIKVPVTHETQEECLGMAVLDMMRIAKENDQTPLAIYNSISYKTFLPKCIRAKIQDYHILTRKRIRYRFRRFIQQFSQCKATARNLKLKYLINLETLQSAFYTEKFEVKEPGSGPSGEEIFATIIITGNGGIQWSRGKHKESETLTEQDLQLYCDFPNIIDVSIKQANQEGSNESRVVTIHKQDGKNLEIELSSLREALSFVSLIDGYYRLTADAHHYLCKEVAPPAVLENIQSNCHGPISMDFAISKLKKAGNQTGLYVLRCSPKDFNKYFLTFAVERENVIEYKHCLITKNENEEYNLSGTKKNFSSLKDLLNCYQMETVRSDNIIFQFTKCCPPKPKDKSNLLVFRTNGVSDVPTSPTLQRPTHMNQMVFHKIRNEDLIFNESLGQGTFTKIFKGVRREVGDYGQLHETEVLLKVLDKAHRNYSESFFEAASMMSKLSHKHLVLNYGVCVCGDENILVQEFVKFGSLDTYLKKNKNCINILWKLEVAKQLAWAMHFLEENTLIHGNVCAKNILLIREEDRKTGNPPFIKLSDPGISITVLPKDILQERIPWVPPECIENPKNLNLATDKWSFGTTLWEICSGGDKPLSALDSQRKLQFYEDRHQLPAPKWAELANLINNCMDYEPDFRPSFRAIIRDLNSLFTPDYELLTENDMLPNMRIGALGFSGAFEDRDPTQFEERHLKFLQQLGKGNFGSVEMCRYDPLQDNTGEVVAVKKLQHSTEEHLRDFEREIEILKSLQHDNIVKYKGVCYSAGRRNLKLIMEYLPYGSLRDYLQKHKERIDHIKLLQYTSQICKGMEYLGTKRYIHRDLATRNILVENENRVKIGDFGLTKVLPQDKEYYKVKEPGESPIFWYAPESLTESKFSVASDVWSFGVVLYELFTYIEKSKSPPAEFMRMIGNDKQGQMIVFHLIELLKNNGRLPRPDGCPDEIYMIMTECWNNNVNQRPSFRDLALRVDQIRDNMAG
Sequence of Proto-oncogene tyrosine-protein kinase Src (Homo sapiens) (P12931 2-536 limits assumed): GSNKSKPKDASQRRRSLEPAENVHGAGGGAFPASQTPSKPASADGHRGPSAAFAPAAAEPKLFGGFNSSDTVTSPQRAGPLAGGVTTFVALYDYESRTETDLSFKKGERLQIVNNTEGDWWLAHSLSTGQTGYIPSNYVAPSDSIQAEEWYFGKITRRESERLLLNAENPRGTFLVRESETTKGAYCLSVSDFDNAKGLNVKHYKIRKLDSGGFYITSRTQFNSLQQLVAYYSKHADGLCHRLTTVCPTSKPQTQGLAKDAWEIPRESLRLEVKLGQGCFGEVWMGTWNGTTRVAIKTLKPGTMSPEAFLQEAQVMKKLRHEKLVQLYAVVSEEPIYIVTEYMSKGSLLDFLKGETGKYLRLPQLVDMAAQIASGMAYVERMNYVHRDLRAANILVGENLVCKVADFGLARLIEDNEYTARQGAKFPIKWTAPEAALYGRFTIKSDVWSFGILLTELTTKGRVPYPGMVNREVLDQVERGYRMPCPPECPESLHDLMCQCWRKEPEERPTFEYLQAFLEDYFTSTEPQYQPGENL

Compound `CC(=O)Oc1ccccc1C(=O)Nc1ncc([N+](=O)[O-])s1` [NITAZOXANIDE] has an IC50 (Caco-2) of 26.8 µM, an inhibition [1] of 54.6% and an Activity (HeLa [2]) of 7.48%. The Activity (HeLa [3]) was 4.49%, the Activity (HeLa [4]) was 6.6% and the half-life [5] was 18 min. The Activity (HeLa [6]) was 0.04%, the “Selectivity Index” value [7] was 2.8 and the Activity (HeLa [8]) was 8.27%. It also gave a half-life [9] of 36 min, an Activity (HeLa [10]) of 0.06% and an Activity (HeLa [11]) of 22.76%. The inhibition [12] was “Dose-dependent effect”, the inhibition [13] was “Dose-dependent effect” and the AUC(0-inf) [14] was 3200 ng·h/mL. For the same compound, the half-life [15] was 3 min, the IC50 (A549) was greater than 50 µM and the Activity [16] was “inactive”. It also gave a bioavailability [17] of 5.7%, an IC50 (HT-29) greater than 50 µM and a cytotoxicity at 48 h, 10 µM [18] of 19.4%. The inhibition [19] was “inactive”, the Activity (HeLa [20]) was 15.12% and the Activity [21] was “Non-Toxic”. The inhibition [22] was “inactive”, the inhibition [23] was “Active” and the Vd/F [24] was 0.08 L/kg.
